Experiments:
MS2 coat protein [1] = assay: apparent Kd, MS2 coat protein; higher = weaker binding; RNA-MaP array; tryptophan 2.4 mM where present
Summary of the method: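 The apparent Kd is reported as the median of filtered per-cluster binding-curve fits. To get these curves, designs transcribed by stalled E. coli RNA polymerase on Illumina sequencing-chip clusters were titrated with SNAP-549-labelled MS2 coat protein from 0.7 or 1.5 nM, doubling to 3 µM. Titrations were run without and then with constant ligand in 100 mM Tris-HCl pH 7.5, 80 mM KCl, 4 mM MgCl2, BSA, DTT, yeast tRNA and Tween-20, and green signal was normalised to red-channel RNA signal and control-cluster median Fmax.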

MS2 coat protein [2] = assay: apparent Kd, MS2 coat protein; higher = weaker binding; RNA-MaP array
Summary of the method: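 In Tris-HCl pH 7.5 buffer with KCl, MgCl2, BSA, DTT, tRNA and Tween20, with or without input ligand, fluorescently labeled MS2 coat protein at 1.5 nM to 3 μM was incubated at room temperature with designed RNAs. The RNAs had been transcribed on an Illumina sequencing chip from sequenced DNA templates, and incubation ran 0.8–1.5 h at the lowest to 10–20 min at the highest concentrations. Apparent Kd is the median of binding-curve fits for individual clusters. Designs measured on fewer than 10 clusters were excluded.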

[3] = designed as: OFF switch for tryptophan, no ligand
[4] = ligand present: tryptophan, designed as: OFF switch for tryptophan
[5] = designed as: ON switch for tryptophan, no ligand
[6] = ligand present: tryptophan, designed as: ON switch for tryptophan
[7] = designed as: ON switch for flavin mononucleotide, no ligand
[8] = ligand present: flavin mononucleotide, designed as: ON switch for flavin mononucleotide
[9] = designed as: OFF switch for flavin mononucleotide, no ligand
[10] = ligand present: flavin mononucleotide, designed as: OFF switch for flavin mononucleotide
[11] = designed as: OFF switch for theophylline, no ligand
[12] = ligand present: theophylline, designed as: OFF switch for theophylline

UAUCGUCAGACGGCCGCCACUAGAACAUGAGGAUCACCCAUGUACUAGUGGCAUACCUCAUGAACUAGGACCGGGUCUGACGAAU
apparent Kd (MS2 coat protein [1]; [3]): 9.33 nM | apparent Kd (MS2 coat protein [1]; [4]): 9.25 nM

AGAUUCGACACGGCCGCCACUUGUGGUGGAUUAUCCUAUGUAAGACAUGAGGAUCACCCAUGUACAAGGACCGGGUGUUGAGUCU
apparent Kd (MS2 coat protein [1]; [3]): 308 nM | apparent Kd (MS2 coat protein [1]; [4]): 93.1 nM

AUAUAUACAUGAGGAUCACCCAUGUUAUUUCGAGGACCGGUACGGCCGCCACUCGAUAGAGUAGAAGUAACAUUUGUUAGAUGAU
apparent Kd (MS2 coat protein [1]; [5]): 21.6 nM | apparent Kd (MS2 coat protein [1]; [6]): 13.2 nM

AGUGUCGGAGCGGCCGCCACUAGCACAUCUGGUCGCCAUGGCAACAUGAGGAUCACCCAUGUUGCUAGGACCGGGCUCAAUAUUU
apparent Kd (MS2 coat protein [1]; [3]): 9.38 nM | apparent Kd (MS2 coat protein [1]; [4]): 10.7 nM

GUAGCGACGACGGCCGCCACUCACACGAGAGGGUAGACCAACCUUCACAUGAGGAUCACCCAUGUGAGGACCGGGUUGUCGGUAC
apparent Kd (MS2 coat protein [1]; [3]): 24 nM | apparent Kd (MS2 coat protein [1]; [4]): 171 nM

CCUGUAGACCCGACAUGAGGAUCACCCAUGUGUAGUUAUGGUAGAAGGUCGUACUGAACACACUCGAAGGAUAUACCCUUAUAC
apparent Kd (MS2 coat protein [2]; [7]): 13.9 nM | apparent Kd (MS2 coat protein [2]; [8]): 13.3 nM

CAAAUAUAGUCAGGAUAUGUUCGAAAGGGUGCACAUGAGGAUCACCCAUGUCAUAAGACACUAGCACAGAAGGGACCCGAGAGA
apparent Kd (MS2 coat protein [2]; [9]): 149 nM | apparent Kd (MS2 coat protein [2]; [10]): 141 nM

CAACAUGAGGAUCACCCAUGUGGAGGUCCCGUUACCGGCGGAUAGGAUAUGGAACGCAGCGAAAACCAGAAGGAUCUAUAGGAC
apparent Kd (MS2 coat protein [2]; [10]): 112 nM

CUCCCACUAUCUGAUACCAGAGGAUAAACGUAGACUGGGAACAUGAGGAUCACCCAUGUCCUCCCUUGGCAGCAGGACUUAUCUC
apparent Kd (MS2 coat protein [2]; [11]): 21.9 nM | apparent Kd (MS2 coat protein [2]; [12]): 38.3 nM

CCAAGAGUACUAGGAUAUUCCGGCCACGCACAUGAGGAUCACCCAUGUGAGACUCUCAGACGGUCGAAGAAGGAGUUGCAGGCU
apparent Kd (MS2 coat protein [2]; [9]): 34.8 nM | apparent Kd (MS2 coat protein [2]; [10]): 30.9 nM

GCAGUAAGAGAGGAUAUGAUGGACGCAAGGGCGUCAGAAGGCUCUACAUGAGGAUCACCCAUGUGAAGUUCAUA
apparent Kd (MS2 coat protein [2]; [9]): 6.12 nM | apparent Kd (MS2 coat protein [2]; [10]): 6.52 nM

CGACUGAAUAGGCAGUACACAUGAGGAUCACCCAUGUUAGCAAGAAGGCAAGAGCCAGCGGAGCUUGAGGAUAUUGAAGAUCUC
apparent Kd (MS2 coat protein [2]; [7]): 27.2 nM | apparent Kd (MS2 coat protein [2]; [8]): 27.4 nM

AUGAUCAUAGUAAGGAUAUCCGGACCAAUAGCAAAGGAGAAGGUACAUGAGGAUCACCCAUGUUUAUUAAUACU
apparent Kd (MS2 coat protein [2]; [9]): 9.11 nM | apparent Kd (MS2 coat protein [2]; [10]): 9.98 nM

CCGUGGCAUCAACAGGAUAUGCUAUCAAAGACAUGAGGAUCACCCAUGUGGGUAUAUUACUUCCGGCAGAAGGGUUUAAGGGUUAC
apparent Kd (MS2 coat protein [2]; [7]): 36.6 nM | apparent Kd (MS2 coat protein [2]; [8]): 28.9 nM

AACGAAUGAGGAUAUACAUGAGGAUCACCCAUGUGAAAGGGAGGUUGAAGAUUUGACAGUAGAAGGCAUAUGAC
apparent Kd (MS2 coat protein [2]; [9]): 94.2 nM | apparent Kd (MS2 coat protein [2]; [10]): 80 nM

GAAAAUUCCUAGAAGGCGGAUUAUACUUGGUUGAACAUGAGGAUCACCCAUGUAUCUGGCAAACCCGAGGAUAUAGAUUUUCCA
apparent Kd (MS2 coat protein [2]; [7]): 56.2 nM | apparent Kd (MS2 coat protein [2]; [8]): 31.2 nM

CCGCCCUACCGCGAUACCAGUACGGCAGUUAACAUGAGGAUCACCCAUGUGCAAACAUAAUACCCUUGGCAGCGCCUGAAUCCAU
apparent Kd (MS2 coat protein [2]; designed as: ON switch for theophylline, no ligand): 17.7 nM | apparent Kd (MS2 coat protein [2]; ligand present: theophylline, designed as: ON switch for theophylline): 17.3 nM

AAGCGCAAAGGAUAUAGCCGAUCCAACAUGAGGAUCACCCAUGUGACUUCCGACAUCAAGCUAGAAGGUUGAUGCA
apparent Kd (MS2 coat protein [2]; [9]): 47.6 nM | apparent Kd (MS2 coat protein [2]; [10]): 41 nM

UUUUACAUGAGGAUCACCCAUGUGCGGCGCCGAGGACCGGUACGGCCGCCACUCGCAUGGGCAUGCCGCGAUAUCAUUCCUGAAC
apparent Kd (MS2 coat protein [2]; [5]): 96.2 nM | apparent Kd (MS2 coat protein [2]; [6]): 103 nM

GUGCUGAAUACGUAGGAUAUAGUGUGUGCGACAUGAGGAUCACCCAUGUAAAUUGCCCAUCAGAGCUAGAAGGACGAAUCUUCGUG
apparent Kd (MS2 coat protein [2]; [7]): 15.5 nM | apparent Kd (MS2 coat protein [2]; [8]): 8.78 nM

AAUAAACGAGGAUAUACAGAUCAAGAUUAUCUAGUGAUCCUACAUGAGGAUCACCCAUGUAGAAGGCGAGAACA
apparent Kd (MS2 coat protein [2]; [9]): 51.1 nM | apparent Kd (MS2 coat protein [2]; [10]): 66.7 nM

GGAAGUGUCUAGGAUAUCCUUCGAUCUAUGGCAGGAGAAGGAGAUACAUGAGGAUCACCCAUGUAGGUACGGGC
apparent Kd (MS2 coat protein [2]; [9]): 7.1 nM | apparent Kd (MS2 coat protein [2]; [10]): 6.75 nM

ACUCGGCAUCAUGAUACCAGAGAGCCCGAGAUGCCUUAACACAUGAGGAUCACCCAUGUACUCCCUUGGCAGCAUCAUGCACUAU
apparent Kd (MS2 coat protein [2]; [11]): 19.4 nM | apparent Kd (MS2 coat protein [2]; [12]): 24.4 nM

UAAGCGUUAGGAUAUACAAAACGAAGAAAGUGAUUCAGAAUACAUGAGGAUCACCCAUGUAGAAGGAACGGGUA
apparent Kd (MS2 coat protein [2]; [9]): 17.7 nM | apparent Kd (MS2 coat protein [2]; [10]): 24.2 nM

UAUAGGACUUAAGGAUAUGGCACCGGUGUCCCGCCAGAAGGUAAGGACCACACAUGAGGAUCACCCAUGUUCUCGAGAAUGGGA
apparent Kd (MS2 coat protein [2]; [7]): 145 nM | apparent Kd (MS2 coat protein [2]; [8]): 112 nM

UGAACGUCAAGGCAGGAUAUUCUCAAGACAACAUGAGGAUCACCCAUGUUACAACGAUAAAUGAUGAAGAAGGGCCAGGGAUCAUA
apparent Kd (MS2 coat protein [2]; [7]): 11.8 nM | apparent Kd (MS2 coat protein [2]; [8]): 6.33 nM
